# Laboratory results taken from ChEMBL document CHEMBL1121968, “Phospholipid-nucleoside conjugates. 3. Syntheses and preliminary biological evaluation of 1-beta-D-arabinofuranosylcytosine 5'-monophosphate-L-1,2-dipalmitin and selected 1-beta-D-arabinofuranosylcytosine 5-diphosphate-L-1,2-diacylglycerols” (1982).
# pEC50: −log10 of the molar value.
# Legend:
# Mus musculus [1] = organism: Mus musculus; test: Number of mice survived after 30 days; type: functional
# Method in brief: (§1)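 C3D2F1/J mice (groups of six, av wt 25 g) were inoculated ip with 1×10^6 L1210 lymphoid leukemia cells. Dosing started 24 h after implantation and continued daily through day 5. Read-outs were median survival time of treated versus controls (T/C, 24 controls), %ILS = (T/C − 1)×100, 30-day survivors, and weight change on day 8.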
# Mus musculus [2] = test: Percent increase in life span calculated as (T/C-1)X100 at a dose of 20 mg/kg/day X5; type: functional; method in brief: as §1
# Mus musculus [3] = test: Percent increase in life span calculated as (T/C-1)X100 at a dose of 40 mg/kg/day X5; type: functional; method in brief: as §1
# Mus musculus [4] = test: Median survival time expressed as (T/C) was measured at dose of 10 mg/kg/day *5; 15.0/7.5; type: functional; method in brief: as §1
# Mus musculus [5] = test: Median survival time expressed as (T/C) was measured at dose of 40 mg/kg/day X5; 20.0/7.5; type: functional; method in brief: as §1
# Mus musculus [6] = test: Change in weight of mouse on day 8 was measured in L1210 lymphoid leukemia inoculated mice after ip administration at dose of 20 mg/kg/day X5; type: functional; details: route intraperitoneal
# Method in brief: (§2)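 C3D2F1/J mice, groups of six, average weight 25 g, were inoculated ip with 1×10^6 L1210 lymphoid leukemia cells following NCI protocol. Dosing was ip, daily, starting 24 h after tumor implantation and continuing through day 5. Body-weight change in g/mouse was recorded on day 8. Pooled controls were 24 mice.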
# Mus musculus [7] = test: Percent increase in life span calculated as (T/C-1)X100 at a dose of 10 mg/kg/day *5; type: functional; method in brief: as §1
# MPC-11 [8] = test: In vitro antiproliferative activity was measured in mouse myeloma MPC-11 cell line; type: functional; details: read-out: ED50 (the source's name)
# MPC-11 [9] = test: In vitro lethal dose was measured in mouse myeloma MPC-11 cell line; type: functional; details: read-out: LD50 (the source's name)
# Mus musculus [10] = test: Median survival time expressed as (T/C) was measured at dose of 20 mg/kg/day X5; 18.0/7.5; type: functional; method in brief: as §1
# Mus musculus [11] = test: Change in weight of mouse on day 8 was measured in L1210 lymphoid leukemia inoculated mice after ip administration at dose of 40 mg/kg/day X5; type: functional; details: route intraperitoneal; method in brief: as §2
# Mus musculus [12] = test: Change in weight of mouse on day 8 was measured in L1210 lymphoid leukemia inoculated mice after ip administration at dose of 10 mg/kg/day *5; type: functional; details: route intraperitoneal; method in brief: as §2
# [13] = In vitro antiproliferative activity was measured in mouse L1210 lymphoid leukemia cell line; details: read-out: ED50 (the source's name)
# Mus musculus [14] = test: Percent increase in life span calculated as (T/C-1)X100 at a dose of 60 mg/kg/day X5; type: functional; method in brief: as §1
# Mus musculus [15] = test: Median survival time expressed as (T/C) was measured at dose of 60 mg/kg/day x5; 8.5/8.0; type: functional; method in brief: as §1
# Mus musculus [16] = test: Median survival time expressed as (T/C) was measured at dose of 40 mg/kg/day X5; 19.0/7.5; type: functional; method in brief: as §1
# Mus musculus [17] = test: Change in weight of mouse on day 8 was measured in L1210 lymphoid leukemia inoculated mice after ip administration at dose of 60 mg/kg/day X5; type: functional; details: route intraperitoneal; method in brief: as §2
# Mus musculus [18] = test: Median survival time expressed as (T/C) was measured at dose of 10 mg/kg/day *5; 14.0/7.5; type: functional; method in brief: as §1
# Mus musculus [19] = test: Change in weight of mouse on day 8 was measured in L1210 lymphoid leukemia inoculated mice after ip administration at dose of 50 mg/kg/day X5; type: functional; details: route intraperitoneal; method in brief: as §2
# Mus musculus [20] = test: Median survival time expressed as (T/C) was measured at dose of 50 mg/kg/day *5; 14.0/8.0
# Mus musculus [21] = test: Change in weight of mouse on day 8 was measured in L1210 lymphoid leukemia inoculated mice after ip administration at dose of 25 mg/kg/day X5; type: functional; details: route intraperitoneal; method in brief: as §2
# Mus musculus [22] = test: Percent increase in life span calculated as (T/C-1)X100 at a dose of 25 mg/kg/day X5; type: functional; method in brief: as §1
# Mus musculus [23] = test: Median survival time expressed as (T/C) was measured at dose of 40 mg/kg/day X5; 24.5/8.5; type: functional; method in brief: as §1
# Mus musculus [24] = test: Median survival time expressed as (T/C) was measured at dose of 25 mg/kg/day X5; 20.0/7.0
# Mus musculus [25] = test: Median survival time expressed as (T/C) was measured at dose of 40 mg/kg/day X5; type: functional; method in brief: as §1
# Mus musculus [26] = test: Median survival time expressed as (T/C) was measured at dose of 20 mg/kg/day X5; type: functional; method in brief: as §1
# Mus musculus [27] = test: Median survival time expressed as (T/C) was measured at dose of 10 mg/kg/day *5; type: functional; method in brief: as §1
Compound,Survivors (Mus musculus [1]),ILS at 20 mg/kg/day (Mus musculus [2]) [%],ILS at 40 mg/kg/day (Mus musculus [3]) [%],Weight change (Mus musculus [6]) [g mouse-1],ILS at 10 mg/kg/day (Mus musculus [7]) [%],pEC50 (MPC-11 [8]),CC50 (MPC-11 [9]) [µM],T/C (Mus musculus [10]) [days],Weight change (Mus musculus [11]) [g mouse-1],Weight change (Mus musculus [12]) [g mouse-1],pEC50 [13],also measured
CCCCCCCCCCCCCCCCCC(=O)OC[C@H](COP(=O)(O)OP(=O)(O)OC[C@H]1O[C@@H](n2ccc(N)nc2=O)[C@@H](O)[C@@H]1O)OC(=O)CCCCCCCCCCCCCCCCC,0,140,167,1.1,100,3.71,164,18,-0.4,1.2,4.70,T/C (Mus musculus [4]): 15 days; T/C (Mus musculus [5]): 20 days
CCCCCCCCCCCCCC(=O)OC[C@H](COP(=O)(O)OP(=O)(O)OC[C@H]1O[C@@H](n2ccc(N)nc2=O)[C@@H](O)[C@@H]1O)OC(=O)CCCCCCCCCCCCC,0,140,153,1.15,87,4.82,15.2,18,0.1,1.8,4.80,ILS at 60 mg/kg/day (Mus musculus [14]): 6%; T/C (Mus musculus [15]): 8.5 days; T/C (Mus musculus [16]): 19 days; Weight change (Mus musculus [17]): -4.6 g mouse-1; T/C (Mus musculus [18]): 14 days
CCCCCCCCCCCCCCCC(=O)OC[C@H](COP(=O)(O)OC[C@H]1O[C@@H](n2ccc(N)nc2=O)[C@@H](O)[C@@H]1O)OC(=O)CCCCCCCCCCCCCCC,0,,,,,,,,,,4.87,Weight change (Mus musculus [19]): 1.7 g mouse-1; T/C (Mus musculus [20]): 14 days
CCCCCCCCCCCCCCCC(=O)OC[C@H](COP(=O)(O)OP(=O)(O)OC[C@H]1O[C@@H](n2ccc(N)nc2=O)[C@@H](O)[C@@H]1O)OC(=O)CCCCCCCCCCCCCCC,1,,188,,,4.19,68.5,,-1.8,,5.02,Weight change (Mus musculus [21]): 1.57 g mouse-1; ILS at 25 mg/kg/day (Mus musculus [22]): 186%; T/C (Mus musculus [23]): 24.5 days; T/C (Mus musculus [24]): 20 days
Nc1ccn([C@@H]2O[C@H](CO)[C@@H](O)[C@@H]2O)c(=O)n1 [CYTARABINE],0,65,65,0.5,53,6.00,1.91,,0.6,0.8,7.00,T/C (Mus musculus [25]): 14 days; T/C (Mus musculus [26]): 14 days; T/C (Mus musculus [27]): 13 days
